Measurements taken from PMC8268672 (Bioorganic Chemistry, 2021).
Values after ≈ are worked out from the molar mass of the structure shown. Like-named read-outs stand apart in the source and are kept apart here.

Experiments:
[1] = tested on: Escherichia coli (ATCC 8739); assay: MIC, broth microdilution; format: cell-based; conditions: ATCC8739, read-out: Minimum inhibitory concentration (MIC), EC
How it was run: (§1)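 Broth microdilution per CLSI in Mueller-Hinton broth, using two-fold serial dilutions of test compound and reference drugs from 512 to 0.25. Bacterial broth cultures were grown 2-6 h to 0.5 McFarland turbidity, then diluted with sterile solution to the final inoculum. MIC is reported in µg/mL.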

[2] = tested on: Pseudomonas aeruginosa (MCCB 0035); assay: MIC, broth microdilution; format: cell-based; conditions: read-out: Minimum inhibitory concentration (MIC), PA
How it was run: as §1

[3] = tested on: Klebsiella aerogenes (NCIM-2098); assay: MIC, broth microdilution; format: cell-based; conditions: NCIM2098, read-out: Minimum inhibitory concentration (MIC), KA
How it was run: (§2)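 Antibacterial MICs by CLSI broth microdilution in Mueller-Hinton broth. Test compounds and standard drugs are serially diluted two-fold from 512 to 0.25. The bacterial broth culture is grown 2-6 h to a 0.5 McFarland turbidity, then adjusted with sterile solution to the final inoculum.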

[4] = tested on: Staphylococcus aureus (ATCC 29213); assay: MIC, broth microdilution; format: cell-based; conditions: ATCC29213, read-out: Minimum inhibitory concentration (MIC), SA
How it was run: as §2

[5] = tested on: Bacillus cereus (NCIM-2458); assay: MIC, broth microdilution; format: cell-based; conditions: NCIM2458, read-out: Minimum inhibitory concentration (MIC), BC
How it was run: as §1

[6] = tested on: Aspergillus niger (NCIM 2191); assay: MIC, broth microdilution; format: cell-based; conditions: NCIM2191, read-out: Minimum inhibitory concentration (MIC), AN
How it was run: (§3)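 Antifungal MICs by CLSI broth microdilution in Sabouraud liquid medium. Test compounds and standard drugs are serially diluted two-fold from 512 to 0.25. The fungal broth culture is grown 24 h at 35 °C to a 0.5 McFarland turbidity, then adjusted with sterile solution to the final inoculum.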

[7] = tested on: Candida albicans (NCIM 2087); assay: MIC, broth microdilution; format: cell-based; conditions: NCIM2087, read-out: Minimum inhibitory concentration (MIC), CA
How it was run: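 CLSI broth microdilution in Sabouraud liquid medium, with test compound two-fold serially diluted from 512 to 0.25. Fungal broth culture grown 24 h at 35 °C to 0.5 McFarland turbidity, then adjusted with sterile solution to a final […] inoculum. MIC expressed in µg/mL.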

[8] = tested on: Aspergillus fumigatus (NCIM 2081); assay: MIC, broth microdilution; format: cell-based; conditions: NCIM2081, read-out: Minimum inhibitory concentration (MIC), AF
How it was run: as §3

[9] = tested on: Cryptococcus neoformans (ATCC 9011); assay: MIC, broth microdilution; format: cell-based; conditions: ATCC9011, read-out: Minimum inhibitory concentration (MIC), CN
How it was run: as §3

[10] = tested on: Escherichia coli (ATCC 8739); assay: Agar disk diffusion, inhibition zone; format: cell-based; conditions: 100 µg/8 mm disc, triplicate, mean ± SD
How it was run: (§4)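 Agar disk diffusion on Mueller-Hinton agar plates seeded with a standard bacterial suspension. Test compound stock in DMSO, diluted with distilled water; 8 mm sterile filter-paper discs soaked in the solution. Ampicillin was the reference. Plates incubated at 35 °C for 24 h, in triplicate. Read-out is the average inhibition-zone diameter (mm) around each disc.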

[11] = tested on: Pseudomonas aeruginosa (MCCB 0035); assay: Agar disk diffusion, inhibition zone; format: cell-based; conditions: 100 µg/8 mm disc, triplicate, mean ± SD
[12] = tested on: Salmonella typhimurium (NCIM-2501); assay: Agar disk diffusion, inhibition zone; format: cell-based; conditions: 100 µg/8 mm disc, triplicate, mean ± SD
[13] = tested on: Klebsiella aerogenes (NCIM-2098); assay: Agar disk diffusion, inhibition zone; format: cell-based; conditions: 100 µg/8 mm disc, triplicate, mean ± SD
[14] = tested on: Staphylococcus aureus (ATCC 29213); assay: Agar disk diffusion, inhibition zone; format: cell-based; conditions: 100 µg/8 mm disc, triplicate, mean ± SD
How it was run: as §4

[15] = tested on: Bacillus cereus (NCIM-2458); assay: Agar disk diffusion, inhibition zone; format: cell-based; conditions: 100 µg/8 mm disc, triplicate, mean ± SD
[16] = tested on: Lactobacillus casei (NCIM-2651); assay: Agar disk diffusion, inhibition zone; format: cell-based; conditions: 100 µg/8 mm disc, triplicate, mean ± SD
[17] = tested on: Streptococcus pneumonia (ATCC 49619); assay: Agar disk diffusion, inhibition zone; format: cell-based; conditions: 100 µg/8 mm disc, triplicate, mean ± SD
[18] = tested on: Aspergillus niger (NCIM 2191); assay: Agar disk diffusion, inhibition zone; format: cell-based; conditions: 100 µg/8 mm disc, triplicate, mean ± SD
How it was run: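 For the fungal strain, discs soaked in test compound solution (DMSO stock diluted with distilled water) sat on seeded Mueller-Hinton agar. Clotrimazole was the reference. Incubation ran 48 h at 35 °C, in triplicate. Zone of growth inhibition recorded in mm as the mean diameter around each disc.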

[19] = tested on: Candida albicans (NCIM 2087); assay: Agar disk diffusion, inhibition zone; format: cell-based; conditions: 100 µg/8 mm disc, triplicate, mean ± SD
[20] = tested on: Aspergillus fumigatus (NCIM 2081); assay: Agar disk diffusion, inhibition zone; format: cell-based; conditions: 100 µg/8 mm disc, triplicate, mean ± SD
[21] = tested on: Cryptococcus neoformans (ATCC 9011); assay: Agar disk diffusion, inhibition zone; format: cell-based; conditions: 100 µg/8 mm disc, triplicate, mean ± SD
Vaccinia virus = assay: microbe, parasite or virus in culture; format: cell-based; conditions: Orthopoxvirus vaccinia, HEL, read-out: Antiviral EC50, Vaccinia virus
Adeno virus-2 = assay: CPE reduction assay in HEL cells; format: cell-based; conditions: read-out: Antiviral EC50, Adeno virus-2
Human Coronavirus (229E) = assay: CPE reduction assay in HEL cells; format: cell-based; conditions: read-out: Antiviral EC50, Human Coronavirus (229E)
Para-influenza-3 virus = assay: CPE reduction assay in Vero cells; format: cell-based, Parainfluenza-3 virus; conditions: Vero, read-out: Antiviral EC50, Para-influenza-3 virus
Reovirus-1 = assay: CPE reduction assay in Vero cells; format: cell-based; conditions: read-out: Antiviral EC50, Reovirus-1
Sindbis virus = assay: CPE reduction assay in Vero cells; format: cell-based; conditions: read-out: Antiviral EC50, Sindbis virus
Coxsackie virus B4 = assay: CPE reduction assay in Vero cells; format: cell-based; conditions: Enterovirus B, read-out: Antiviral EC50, Coxsackie virus B4
Punta Toro virus = assay: CPE reduction assay in Vero cells; format: cell-based; conditions: read-out: Antiviral EC50, Punta Toro virus
Yellow Fever virus = assay: microbe, parasite or virus in culture; format: cell-based; conditions: Yellow fever virus, Vero, read-out: Antiviral EC50, Yellow Fever virus
[22] = tested on: Influenza A/H1N1 A/Ned/378/05; assay: CPE reduction assay in MDCK cells; format: cell-based; conditions: Influenza A virus
[23] = tested on: Influenza A/H3N2 A/HK/7/87; assay: CPE reduction assay in MDCK cells; format: cell-based; conditions: Influenza A virus
Influenza B B/Ned/537/05 = assay: CPE reduction assay in MDCK cells; format: cell-based; conditions: Influenza B virus, read-out: Antiviral EC50, Influenza B B/Ned/537/05, MTS
[24] = tested on: Human embryonic lung (HEL) cells; conditions: HEL cell cultures; microscopically detectable alteration of normal cell morphology
Vero cells = conditions: Vero cell cultures; microscopically detectable alteration of normal cell morphology
[25] = tested on: Madin Darby canine kidney (MDCK) cells; conditions: dog
MT4 cells = conditions: MT4 cell cultures; colorimetric MTT cell viability assay
[26] = read-out: Antiviral EC50, Influenza A/H1N1 A/Ned/378/05, MTS
[27] = read-out: Antiviral EC50, Influenza A/H1N1 A/Ned/378/05, visual CPE score
[28] = read-out: Antiviral EC50, Influenza A/H3N2 A/HK/7/87, MTS
[29] = read-out: Antiviral EC50, Influenza A/H3N2 A/HK/7/87, visual CPE score

Structure (SMILES)	MIC [1]	MIC [2]	MIC [3]	MIC [4]	MIC [5]	MIC [6]	MIC [7]	MIC [8]	MIC [9]	Diameter of growth inhibition zone, EC [10]	Diameter of growth inhibition zone, PA [11]	Diameter of growth inhibition zone, ST [12]	Diameter of growth inhibition zone, KA [13]	Diameter of growth inhibition zone, SA [14]	Diameter of growth inhibition zone, BC [15]	Diameter of growth inhibition zone, LC [16]	Diameter of growth inhibition zone, SP [17]	Diameter of growth inhibition zone, AN [18]	Diameter of growth inhibition zone, CA [19]	Diameter of growth inhibition zone, AF [20]	further results
Cc1ccc(S(=O)(=O)N2C(=O)CSC2c2ccc([N+](=O)[O-])cc2)cc1 (stereo not drawn) [5q, 3-[(4-Methylphenyl)sulfonyl]-2-(4-nitrophenyl)-1,3-thiazolidin-4-one]	16 µg/mL (≈ 42.3 µM)	32 µg/mL (≈ 84.6 µM)	32 µg/mL (≈ 84.6 µM)	32 µg/mL (≈ 84.6 µM)	32 µg/mL (≈ 84.6 µM)	4 µg/mL (≈ 10.6 µM)	4 µg/mL (≈ 10.6 µM)	4 µg/mL (≈ 10.6 µM)	2 µg/mL (≈ 5.28 µM)	17 ± 1.2 mm	18 ± 1.2 mm	10 ± 1.1 mm	12 ± 0.4 mm	18 ± 1.2 mm	12 ± 0.6 mm	14 ± 0.4 mm	10 ± 0.45 mm	22 ± 0.46 mm	23 ± 1.2 mm	21 ± 0.63 mm	Diameter of growth inhibition zone, CN [21]: 19 ± 1.3 mm; EC50 (Vaccinia virus): > 100 µM; EC50 (Adeno virus-2): > 100 µM; EC50 (Human Coronavirus (229E)): > 100 µM; EC50 (Para-influenza-3 virus): > 100 µM; EC50 (Reovirus-1): > 100 µM; EC50 (Sindbis virus): > 100 µM; EC50 (Coxsackie virus B4): > 100 µM; EC50 (Punta Toro virus): > 100 µM; EC50 (Yellow Fever virus): > 100 µM; EC50 [22, 26]: > 100 µM; EC50 [22, 27]: > 100 µM; EC50 [23, 28]: > 100 µM; EC50 [23, 29]: > 100 µM; EC50 (Influenza B B/Ned/537/05): > 100 µM; Minimum cytotoxic conc. [24]: >100 µM; Minimum cytotoxic conc. (Vero cells): >100 µM; Cytotoxicity, Minimum cytotoxic conc. [25]: >100 µM; Minimum cytotoxic conc. (MT4 cells): >125 µM
Cc1ccc(S(=O)(=O)N2C(=O)CSC2c2cccc(Br)c2)cc1 (stereo not drawn) [5c, 2-(3-Bromophenyl)-3-[(4-methylphenyl)sulfonyl]-1,3-thiazolidin-4-one]	16 µg/mL (≈ 38.8 µM)	16 µg/mL (≈ 38.8 µM)	16 µg/mL (≈ 38.8 µM)	32 µg/mL (≈ 77.6 µM)	32 µg/mL (≈ 77.6 µM)	32 µg/mL (≈ 77.6 µM)	32 µg/mL (≈ 77.6 µM)	32 µg/mL (≈ 77.6 µM)	64 µg/mL (≈ 155 µM)	19 ± 0.53 mm	16 ± 1.5 mm	12 ± 0.32 mm	14 ± 0.6 mm	17 ± 1.2 mm	12 ± 0.32 mm	14 ± 0.43 mm	10 ± 0.9 mm	12 ± 0.6 mm	12.1 ± 0.9 mm	11 ± 1.5 mm	Diameter of growth inhibition zone, CN [21]: 7.5 ± 0.5 mm; EC50 (Vaccinia virus): > 100 µM; EC50 (Adeno virus-2): > 100 µM; EC50 (Human Coronavirus (229E)): > 100 µM; EC50 (Para-influenza-3 virus): > 100 µM; EC50 (Reovirus-1): > 100 µM; EC50 (Sindbis virus): > 100 µM; EC50 (Coxsackie virus B4): > 100 µM; EC50 (Punta Toro virus): > 100 µM; EC50 (Yellow Fever virus): > 100 µM; EC50 [22, 26]: > 100 µM; EC50 [22, 27]: > 100 µM; EC50 [23, 28]: > 100 µM; EC50 [23, 29]: > 100 µM; EC50 (Influenza B B/Ned/537/05): > 100 µM; Minimum cytotoxic conc. [24]: >100 µM; Minimum cytotoxic conc. (Vero cells): >100 µM; Cytotoxicity, Minimum cytotoxic conc. [25]: >100 µM; Minimum cytotoxic conc. (MT4 cells): >125 µM
